Results as given in PMC3377471 (Journal of the American Chemical Society, 2012).
*1 amine or outer side, *2 acyl side, *3 side chain or, on linkers, in order; H or OH if unused. Where a SMILES comes first, the peptide text is derived from it. [ ]: non-standard residue; d: D form. X1 = O=C([C@H]1CCC[C@@H]1N[*:1])[*:2]; X2 = O=C([C@H]1CNC[C@@H]1N[*:1])[*:2]; β3hR = N=C(N)NCCC[C@H](N)CC(=O)O; β3hT = C[C@@H](O)[C@H](N)CC(=O)O; β3hE = N[C@@H](CCC(=O)O)CC(=O)O

Columns and labels:
HIV-1 CC 7/86 = format: cell-based
HIV-1 DJ258 = format: cell-based
HIV-1 UG270 = format: cell-based
HIV-1 JRFL = format: cell-based
[1] = target: gp41-derived NHR peptide N36 (Human immunodeficiency virus type 1 group M subtype B, UniProt P04578); format: physicochemical, HIV; settings: variable-temperature CD; co-assembly with NHR peptide N36
Sequence of gp41-derived NHR peptide N36 (P04578 546-581 limits assumed): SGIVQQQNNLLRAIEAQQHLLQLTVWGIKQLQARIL

designed protein gp41-5 = assay: competition fluorescence polarization; design: species or system HIV; settings: read-out: Ki for binding to gp41-5; competition FP assay
In short: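 Competition fluorescence polarization binding of test compound to a designed gp41-5 construct made of three NHR segments and two CHR segments joined by flexible loops. Ki reported.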

proteinase K [2] = assay: in vitro; format: in vitro ADME; settings: isolated enzyme proteinase k
proteinase K [3] = target: proteinase K (Parengyodontium album, UniProt P06873); settings: in vitro, ref 3a; cited from earlier work
Sequence of proteinase K (Parengyodontium album, UniProt P06873) (P06873 106-384): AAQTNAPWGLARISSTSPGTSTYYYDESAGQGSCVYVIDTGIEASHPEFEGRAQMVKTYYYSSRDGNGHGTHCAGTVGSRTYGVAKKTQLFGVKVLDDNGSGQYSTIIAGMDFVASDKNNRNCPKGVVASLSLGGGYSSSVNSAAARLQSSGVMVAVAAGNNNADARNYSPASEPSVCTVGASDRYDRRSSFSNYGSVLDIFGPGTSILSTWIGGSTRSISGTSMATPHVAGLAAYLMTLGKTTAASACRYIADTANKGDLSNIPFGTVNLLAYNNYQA

Molecule	IC50 (HIV-1 CC 7/86) [nM]	IC50 (HIV-1 DJ258) [nM]	IC50 (HIV-1 UG270) [nM]	IC50 (HIV-1 JRFL) [nM]	apparent Tm of helix-bundle with N36 [1] [°C]	Ki (designed protein gp41-5) [nM]	half-life (proteinase K [2]) [min]	resistance to degradation by proteinase K relative to α-peptide T-2635 (proteinase K [3])
Enfuvirtide	140	200	110	180	–	–	–	–
Ac-RTWEEWDRAIAEYARRIEELIRAAQEQQRKNEEALREL-NH2 (N-terminus and C-terminus assumed) [3α]	–	–	–	–	91	< 0.2	–	–
CC[C@H](C)[C@H](NC(=O)[C@H](C)NC(=O)C[C@H](CCCNC(=N)N)NC(=O)[C@H](CC(=O)O)NC(=O)[C@H](Cc1c[nH]c2ccccc12)NC(=O)C[C@H](CCC(=O)O)NC(=O)[C@H](CCC(=O)O)NC(=O)[C@H](Cc1c[nH]c2ccccc12)NC(=O)[C@@H](NC(=O)C[C@H](CCCNC(=N)N)NC(C)=O)[C@@H](C)O)C(=O)N[C@@H](C)C(=O)N[C@@H](CCC(=O)O)CC(=O)N[C@@H](Cc1ccc(O)cc1)C(=O)N[C@@H](C)C(=O)N[C@@H](CCCNC(=N)N)CC(=O)N[C@@H](CCCNC(=N)N)C(=O)N[C@H](C(=O)N[C@@H](CCC(=O)O)C(=O)N[C@@H](CCC(=O)O)CC(=O)N[C@@H](CC(C)C)C(=O)N[C@H](C(=O)N[C@@H](CCCNC(=N)N)CC(=O)N[C@@H](C)C(=O)N[C@@H](C)C(=O)N[C@@H](CCC(N)=O)C(=O)N[C@@H](CCC(=O)O)CC(=O)N[C@@H](CCC(N)=O)C(=O)N[C@@H](CCC(N)=O)C(=O)N[C@@H](CCCNC(=N)N)CC(=O)N[C@@H](CCCCN)C(=O)N[C@@H](CC(N)=O)C(=O)N[C@@H](CCC(=O)O)C(=O)N[C@@H](CCC(=O)O)CC(=O)N[C@@H](C)C(=O)N[C@@H](CC(C)C)C(=O)N[C@@H](CCCNC(=N)N)CC(=O)N[C@@H](CCC(=O)O)C(=O)N[C@@H](CC(C)C)C(N)=O)[C@@H](C)CC)[C@@H](C)CC [4α/β] (Ac-[β3hR]TWE[β3hE]WD[β3hR]AIA[β3hE]YA[β3hR]RIE[β3hE]LI[β3hR]AAQ[β3hE]QQ[β3hR]KNE[β3hE]AL[β3hR]EL-NH2; N-terminus and C-terminus assumed)	49	78	56	153	–	11	3.5	–
CC[C@H](C)[C@H](NC(=O)[C@H](C)NC(=O)[C@H]1CNC[C@@H]1NC(=O)[C@H](CC(=O)O)NC(=O)[C@H](Cc1c[nH]c2ccccc12)NC(=O)[C@H]1CCC[C@@H]1NC(=O)[C@H](CCC(=O)O)NC(=O)[C@H](Cc1c[nH]c2ccccc12)NC(=O)[C@@H](NC(=O)C[C@@H](NC(C)=O)[C@@H](C)O)[C@@H](C)O)C(=O)N[C@@H](C)C(=O)N[C@@H](CCC(=O)O)CC(=O)N[C@@H](Cc1ccc(O)cc1)C(=O)N[C@@H](C)C(=O)N[C@H]1CCC[C@@H]1C(=O)N[C@@H](CCCNC(=N)N)C(=O)N[C@H](C(=O)N[C@@H](CCC(=O)O)C(=O)N[C@H]1CCC[C@@H]1C(=O)N[C@@H](CC(C)C)C(=O)N[C@H](C(=O)N[C@H]1CNC[C@@H]1C(=O)N[C@@H](C)C(=O)N[C@@H](C)C(=O)N[C@@H](CCC(N)=O)C(=O)N[C@@H](CCC(=O)O)CC(=O)N[C@@H](CCC(N)=O)C(=O)N[C@@H](CCC(N)=O)C(=O)N[C@@H](CCC(=O)O)CC(=O)N[C@@H](CCCCN)C(=O)N[C@@H](CC(N)=O)C(=O)N[C@@H](CCC(=O)O)C(=O)N[C@H]1CCC[C@@H]1C(=O)N[C@@H](C)C(=O)N[C@@H](CC(C)C)C(=O)N[C@H]1CNC[C@@H]1C(=O)N[C@@H](CCC(=O)O)C(=O)N[C@@H](CC(C)C)C(N)=O)[C@@H](C)CC)[C@@H](C)CC [2α/β] (Ac-[β3hT]TWE[X1]WD[X2]AIA[β3hE]YA[X1]RIE[X1]LI[X2]AAQ[β3hE]QQ[β3hE]KNE[X1]AL[X2]EL-NH2; N-terminus and C-terminus assumed)	47	42	39	131	–	–	–	~ 300 fold
CC[C@H](C)[C@H](NC(=O)[C@H](C)NC(=O)C[C@H](CCCNC(=N)N)NC(=O)[C@H](CC(=O)O)NC(=O)[C@H](Cc1c[nH]c2ccccc12)NC(=O)C[C@H](C)NC(=O)[C@H](CCC(=O)O)NC(=O)[C@H](Cc1c[nH]c2ccccc12)NC(=O)[C@@H](NC(=O)C[C@@H](NC(C)=O)[C@@H](C)O)[C@@H](C)O)C(=O)N[C@@H](C)C(=O)N[C@@H](CCC(=O)O)CC(=O)N[C@@H](Cc1ccc(O)cc1)C(=O)N[C@@H](C)C(=O)N[C@@H](C)CC(=O)N[C@@H](CCCNC(=N)N)C(=O)N[C@H](C(=O)N[C@@H](CCC(=O)O)C(=O)N[C@@H](C)CC(=O)N[C@@H](CC(C)C)C(=O)N[C@H](C(=O)N[C@@H](CCCNC(=N)N)CC(=O)N[C@@H](C)C(=O)N[C@@H](C)C(=O)N[C@@H](CCC(N)=O)C(=O)N[C@@H](CCC(=O)O)CC(=O)N[C@@H](CCC(N)=O)C(=O)N[C@@H](CCC(N)=O)C(=O)N[C@@H](CCC(=O)O)CC(=O)N[C@@H](CCCCN)C(=O)N[C@@H](CC(N)=O)C(=O)N[C@@H](CCC(=O)O)C(=O)N[C@@H](C)CC(=O)N[C@@H](C)C(=O)N[C@@H](CC(C)C)C(=O)N[C@@H](CCCNC(=N)N)CC(=O)N[C@@H](CCC(=O)O)C(=O)N[C@@H](CC(C)C)C(N)=O)[C@@H](C)CC)[C@@H](C)CC [1α/β]	–	–	–	–	–	3800	4	–
